Columns and labels:
4T1 tumor-bearing mice [1] = test: Tumor retention after intratumoral injection; assay type: in vivo, BALB/c mice; conditions: observed 6–120 h
Procedure, shortened: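 4T1 flank tumors were raised in female BALB/c mice, and test compound or free P18 solution (10 μL) was injected into the tumor. Fluorescence was imaged by IVIS under isoflurane at 6, 12, 24, 48, 72, 96 and 120 h, and tumor intensity was quantified. In a separate pair of groups, the MMP-2 inhibitor Ilomastat (8 mg/kg) was injected into the tumor 15 min before the test compound, compared with no inhibitor. Tumor fluorescence was imaged at serial time points.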

4T1 tumor-bearing mice [2] = test: In vivo photothermal effect; parameters: species or system BALB/c mice; conditions: 6 h after tail vein injection, 660 nm, 0.5 W/cm^2, 6 min
Procedure, shortened: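 The 4T1 model was female BALB/c mice with subcutaneous flank tumors, in two groups. One group got test compound i.v. (100 μL, 2.845 mg/mL in PBS); the comparator group got free P18 solution (100 μL) under the same conditions. Infrared thermal camera images and tumor temperature curves were recorded during irradiation.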

4T1 tumor-bearing mice [3] = test: In vivo biodistribution after tail vein injection; parameters: species or system BALB/c mice; conditions: 1–24 h
Procedure, shortened: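 Female BALB/c mice (4–6 weeks, 18–20 g) received 5 × 10^5 4T1 cells subcutaneously in the right flank and were grouped once tumors reached about 100 mm3. Test compound (100 μL, 2.845 mg/mL in PBS) was injected into the tail vein; free P18 in 10% DMSO/PBS served as comparator. P18 fluorescence was imaged by IVIS under isoflurane at 1, 3, 6, 9, 12 and 24 h. Mean tumor-site intensity was computed, and excised organs and tumor were imaged at 24 h.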

Purpurin 18 [P18]
course of tumor fluorescence intensity post i.t. injection (4T1 tumor-bearing mice [1]): decreased gradually until 120 h
temperature of the tumor under laser irradiation (4T1 tumor-bearing mice [2]): 41 °C
fluorescence signal at the tumor site (4T1 tumor-bearing mice [3]): barely detectable

— article PMC9519467 (Bioactive Materials, 2022)
